This sample holds only a part of the variants without activity.

B1: tRNA (parent)
chain: GUUCCGUUGGCGUAAUGGUAACGCGUCUCCCUCCUAAGGAGAAGACUGCGGGUUCGAGUCCCGUACGGAACG

In the data set the parent is B1. Nature of the data set: yeast fitness relative to wild type (ratio to wild type); higher = fitter; tRNA-Arg(CCU), competitive growth, 37 C, YPD. In a few lines:
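Amplicons of the tRNA-Arg(CCU) gene were sequenced, 100-nucleotide paired-end, from the start population and from each end population of a pooled yeast competition. The competition, in six parallel replicates, lasted 24 hours in YPD at 37°C. Fitness relative to wild type was calculated from changes in genotype frequencies. Genotypes had to have ≥ 100 starting reads, and estimates < 0.5 were set to 0.5.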
G10C C62U: the yeast fitness came out at 0.646.
With G10A A20U C31G C62U, the yeast fitness was at most 0.5.
The result for C11A C29U C46U G67C A69U reads at most 0.5.
Regarding G10A U16A U35G, the yeast fitness was at most 0.5.
The result for G10C C24A G44C reads at most 0.5; that for C11A C27U G44C, 0.572; that for G10C G23C A42G G50A A57C G67A, at most 0.5.
To G10C C22G C29A C46U A65C belongs 0.538; to C11A A15C C24A C27A G41C, 0.583.
The result for G10A C27G U28G C34U C46G G67A reads at most 0.5; that for G10C A37C A42U, at most 0.5; that for G10A C24A A43C C61U, at most 0.5.
With G10A C31A C61U, the yeast fitness is at most 0.5.
As to G10C C22G C33A, the yeast fitness came out at 0.581.
Regarding C11A A21C C31A C55U G68C, the yeast fitness is at most 0.5.
The result for G10C C24U C34U A36U C46A reads 0.505; that for G10A G23C G52A, 0.565; that for C11A A43G A69U, 0.582.
The result for G10A C29U C30G C34A U53C reads at most 0.5; that for G10C U35G A43C U47C C55U A69C, 0.574.
To G10A U26G A65U belongs at most 0.5; to G10A C30A C31G, at most 0.5.
Take C11A A21U C66U: the yeast fitness is at most 0.5.
The result for G10A G23C C33G C55G reads at most 0.5.
To G10A A20C G38A G41A U47A belongs at most 0.5.
The result for G10C G18C A45C reads at most 0.5; that for G10C A40U U47C G68A, at most 0.5.
Regarding C11A A20G C22G C49G G68C A69C, the yeast fitness is at most 0.5.
To G10A A15U A36U belongs at most 0.5; to G10C G58A C66G, at most 0.5; to G10C C11G C31U U35C U54A, at most 0.5.
For G10C G12A A36G C46A U47A, the yeast fitness is at most 0.5.
For the variant C11A A36G A43U, the yeast fitness is at most 0.5.
As for G10C A42G A57U, the yeast fitness is at most 0.5.
On to G10C C24U G68U, for which the yeast fitness is at most 0.5.
To C11A A42C G51A A69C belongs at most 0.5; to G10C C22A C24G G51C C62U, at most 0.5.
The result for G10A G68C reads 0.768; that for G10A U19C G48A C49G A69U, 0.594; that for G10A C33U, 0.592.
The result for G10A A21C C34U reads at most 0.5.
As for C11A A15G C49U, the yeast fitness was 0.55.
To G10A C62U belongs 0.843.
To G10A U13A C24A belongs 0.582.
The result for G10C G25C U26C reads 0.526.
For the variant G10A G48A, the yeast fitness came out at 0.636.
The result for G10C A43C C49U A69U reads at most 0.5; that for G10A G17C C30G C33G C61A, 0.556.
The result for G10C C33G A36C C46A A65U reads 0.53; that for G10C G23C A45U U59G, 0.528; that for G10A G12A G68C, at most 0.5.
C11A A45G: the yeast fitness stood at 0.603.
To C11A C27U C31U C34G A40G G63C belongs at most 0.5.
The result for G10A C29U A57C reads at most 0.5; that for G10C G52A, 0.666.
The result for C11A A69U reads 0.734.
On to C11A C22G C29G C62U, for which the yeast fitness came out at 0.57.
For the variant G10A C27U C34G A37U G41C G48A, the yeast fitness came out at 0.573.
Take G10C C11A C34A G51A C61G A69U: the yeast fitness was at most 0.5.
To G10C G50A belongs 0.76; to G10A C24A C30A C31G A43U, at most 0.5.
The result for G10U A42U reads 0.775; that for G10C U19A C31G A42G, 0.627.
The result for G10C C27U A40U A45U G48A reads at most 0.5.
Take G10A G23A C34G: the yeast fitness was at most 0.5.
The result for C11A C22G G67A G68C reads at most 0.5.
To C11A C24G U47G G68C belongs at most 0.5; to G10A A40U G52C C62A A65C A70U, 0.655; to G10A C24G C33G A45U G68C, at most 0.5.
To G10A C34G U64A belongs at most 0.5; to G10C G23C A65C, at most 0.5; to G10A G17A U19A C29U C49G, at most 0.5.
Consider C11A C27G C61G, for which the yeast fitness amounted to 0.52.
The result for G10C C29A C33A C62U reads 0.6.
For G10A G48A A69C, the yeast fitness was determined as 0.628.
The result for G10A G23A reads 0.534; that for G10C C22A C24G C27U U53A, 0.543.
On to G10C A42C, for which the yeast fitness was determined as 0.71.
To G10A C34G A69U belongs at most 0.5; to C11A A40C, 0.708.
The result for G10A C55U C61A reads at most 0.5.
To G10A A14U C30U C34A belongs at most 0.5.
Consider G10A C34U, for which the yeast fitness is at most 0.5.
To G10C C30U C66A belongs at most 0.5.
To C11A C24U C60A belongs at most 0.5.
In the case of G10C A20U A57U, the yeast fitness is at most 0.5.
To G10C C11A C31U A36U G56C A57U belongs 0.606; to C11A C27U C31U C34G A40G, at most 0.5; to C11A A15U A21U A36C A37U, 0.56.
The result for G10C C34G G63A A69U A70C reads at most 0.5.
The result for G10C U16C C22A C33A reads at most 0.5; that for G10C A20U, 0.799.
Consider C11A A14G A15G C22A G23A C33A G38C A70U, for which the yeast fitness was at most 0.5.
To G10C A14G C27U G38A C46G belongs at most 0.5; to C11A C29U C34G A36G, 0.607.
To G10C U19A A37C G50U belongs 0.526; to G10C U32C A42C A65C C66G, 0.614.
To G10C C27A A42U C46G belongs at most 0.5; to G10C C22U, 0.803.
Take G10C C22A: the yeast fitness came to 0.705.
With G10C C55U, the yeast fitness is at most 0.5.
The result for G10C C11U C24U C33G A36U reads at most 0.5; that for G10C G25A, 0.691.
Regarding G10A A36C A70G, the yeast fitness is at most 0.5.
The result for G10A C22G C62U reads at most 0.5.
The result for G10A C11G A20G C55G reads at most 0.5.
The result for G10A U64C reads 0.793; that for C11A A15C U26A C29U C33A G38C C55A C60U, at most 0.5.
On to G10A U16A U28A A70U, for which the yeast fitness is at most 0.5.
To G10A C31U G38C G63A A65G G68C A69G belongs at most 0.5; to G10A A36C, at most 0.5.
To G10A A36G belongs 0.664; to G10C A42U C46G, at most 0.5; to C11A C29U A43C A65U, at most 0.5.
To C11A A36C A42G U47C G67A belongs at most 0.5.
As for G10C C11U G67A, the yeast fitness is at most 0.5.
The result for G10A A15U G51A A65U reads 0.603.
The result for G10A C60U reads 0.544.
To G10A C60G belongs 0.531.
Regarding G10C C29U C34U G38A G44C, the yeast fitness was at most 0.5.
The result for G10A A20C C61A C62U G63U C66A reads 0.646; that for G10A A36C C62G, at most 0.5.
To G10C C55G A69C belongs at most 0.5; to G10C C27G C30G G58A, 0.557.
To G10A G17C C30G C33G C61A A65U belongs at most 0.5; to G10C U13A C31A, 0.594.
As for C11A A43G C46G A65U, the yeast fitness is at most 0.5.
The result for G10C U47A G48A reads 0.568; that for G10C A21C C27A C34A, at most 0.5; that for G10A C22G G25C, at most 0.5.
The result for G10A A21U C33A G68C reads 0.607; that for G10A C11A G38A G52C C61A, at most 0.5.
To G10A U19A A42G U64A belongs 0.612; to C11A A20G C46U G50C C60A, at most 0.5.
Turning to C11A A15U A20C, the yeast fitness was at most 0.5.
The result for G10A G63C A65G reads at most 0.5; that for G10A A21C A40G U59C, at most 0.5.
The result for C11A A42C C62A reads at most 0.5; that for G10C A14C C24A C31G, at most 0.5; that for C11A C27U C33U U35C, 0.634.
The result for G10C C22A C24G G68C reads at most 0.5; that for G10A A15C A70U, at most 0.5.
Turning to G10C A40U A57C A65U, the yeast fitness is at most 0.5.
Take G10A U35C G56A: the yeast fitness was at most 0.5.
For the variant G10A U13G C22G C46G, the yeast fitness was at most 0.5.
The result for G10A C11A C29A A69U reads 0.538; that for G10C U32C C33A, at most 0.5.
For the variant C11A C29U A57C, the yeast fitness is 0.732.
To G10C A45C C46A C66U belongs 0.643; to G10A U19A G44C G67C, 0.52; to G10C U16G A43C G51C, at most 0.5.
The result for G10A U16A A21C reads 1.
Turning to G10A C66U, the yeast fitness is 0.635.
The result for G10C C24U C29A A45U C46G U47A G50A reads 0.702; that for C11A C27A A70G, at most 0.5.
The result for G10A U26A C62U reads 0.529; that for G10C A14U U19A C22U C49U C66U, at most 0.5; that for G10A U19A A42G, at most 0.5.
Take G10C A20G C24U G38C G56C C66U: the yeast fitness is at most 0.5.
Regarding G10A A21C C24A C66A, the yeast fitness is at most 0.5.
To G10C C30G C46U belongs at most 0.5; to G10A U32A G48A, at most 0.5; to G10C C55U U59A, at most 0.5.
With G10A U19A G41C, the yeast fitness is at most 0.5.
To G10C G44U belongs 0.587; to G10A C29A A42U U64C, 0.529; to G10A C33G A70U, at most 0.5.

For the origin of these results see the RNAGym collection of RNA variant scans (doi:10.1126/science.aae0568).
